# Compounds with a hit are over-represented: about 2.5% of the library has one in this group of screens.
# PHOSPHO1 inh: PHOSPHO1 (human) inhibition; inhibition, % at 13.3 µM; Q8TCT1; AID 1565; hit rate 1.1% among 290,000; recombinant PHOSPHO1, absorbance phosphatase assay; in the data active = inhibition above about 60%
# Target sequence (Q8TCT1 whole entry, looked up): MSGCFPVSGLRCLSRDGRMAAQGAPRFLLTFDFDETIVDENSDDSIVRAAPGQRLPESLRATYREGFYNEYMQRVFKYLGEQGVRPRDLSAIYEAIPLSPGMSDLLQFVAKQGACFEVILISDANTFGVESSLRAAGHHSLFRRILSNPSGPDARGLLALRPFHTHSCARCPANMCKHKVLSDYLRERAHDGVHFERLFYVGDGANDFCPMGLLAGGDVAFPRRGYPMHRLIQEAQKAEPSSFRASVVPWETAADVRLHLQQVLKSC
# EP2 modulator: modulators of human EP2 prostaglandin E2 receptor; P43116; EP2-expressing cells, cAMP HTRF FRET, PGE2 co-stimulation; induction, % at 25 µM; hit rate 0.83% among 260,000; AID 940;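 active = compounds whose cAMP rise, as percent of the full-agonist control response, exceeds 60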;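 also: rat C6 glioma line stably carrying human EP2 under a CMV promoter; the protocol text gives 20 µM as final concentration; 100% = response of wells given 1 µM PGE2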
# Target sequence (P43116 whole entry, looked up): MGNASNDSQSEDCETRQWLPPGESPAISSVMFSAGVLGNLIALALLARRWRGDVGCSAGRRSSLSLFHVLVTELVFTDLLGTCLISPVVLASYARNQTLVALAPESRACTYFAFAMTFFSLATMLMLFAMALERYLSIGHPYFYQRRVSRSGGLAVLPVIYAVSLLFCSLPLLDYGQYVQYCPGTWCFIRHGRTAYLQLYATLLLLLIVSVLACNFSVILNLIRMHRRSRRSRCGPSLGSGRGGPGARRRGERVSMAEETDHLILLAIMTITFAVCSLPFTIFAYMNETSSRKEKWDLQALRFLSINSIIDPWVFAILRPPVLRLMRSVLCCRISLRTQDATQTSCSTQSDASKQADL
# PGE2 EP2 inh: EP2 receptor (human) inhibition; C6 glioma cells expressing human EP2, cAMP TR-FRET; cells stimulated with saturating PGE2; inhibition, % at 25 µM; hit rate 0.52% among 260,000;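 active = percent inhibition above 40 after rounding to a whole number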;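 also: rat C6 glioma host cells with rolipram phosphodiesterase inhibitor present; the protocol text gives 20 µM as final concentration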
# Tb hexokinase: T. brucei hexokinase 1 inhibition; inhibition, % at 10 µM; hit rate 0.11% among 220,000; recombinant TbHK1, G6PDH-coupled NADH A340;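 active = inhibition of 50% or more in the single-dose primary screen; inactive = inhibition below 50%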
# PfG6PD inh: PfG6PD (Plasmodium falciparum) enzyme inhibition; PfGluPho enzyme, NADPH resazurin-diaphorase fluorescence; inhibition, % at 20 µM; hit rate 0.78% among 350,000; AID 504690;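 active = inhibition reaching at least a set limit at 20 µM in the primary screen, cut at about 59% in these data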;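 also: 0% = DMSO wells with substrate and 100% = DMSO wells lacking glucose-6-phosphate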
# HKDC1 inh: blocks human hexokinase HKDC1 activity; Q2TB90; recombinant HKDC1, G6PDH/diaphorase resazurin coupled fluorescence; inhibition, % at 20 µM; hit rate 0.16% among 340,000; AID 493160;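 active = inhibition above about 35% when tested at 20 µM, limit read from the data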;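 also: plate controls were DMSO wells with enzyme for no effect and DMSO wells lacking enzyme for full effect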
#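 Test system: recombinant HKDC1 (HK5) hexokinase enzyme, produced in-house; Amount: enzyme 5 µg/mL final; Buffer or medium: Tris pH 8.0 buffer with MgCl2, Tween-20, BSA, BME; Reagent: glucose and ATP substrates; Doses: 20 µM test compound, 1% DMSO; Incubation: 90 min reaction incubation at room temperature, dark; Detection: resorufin fluorescence at 613 nm.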
# EP2 confirm: human EP2 receptor cAMP induction, negative in counter-screens. shares compounds with EP2 modulator. C6 glioma EP2 cells, cAMP HTRF induction; plus low (about EC15) PGE2 agonist. calls only at 20 µM (by protocol). hit rate 47% among 1,300. AID 1080;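 active = cAMP induction above 50% in the main assay while under 30% in all four parallel counter assays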;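 also: rat C6 glioma cells stably expressing human EP2 receptor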
# Numbers without * were called inactive; i = inactive; . = no result shown; + = active, no number; ! = not confirmed by another sample.
SMILES,PHOSPHO1 inh,EP2 modulator,PGE2 EP2 inh,Tb hexokinase,PfG6PD inh,HKDC1 inh,EP2 confirm
COc1ccc(C2CC(C(F)(F)F)n3nc(C(N)=O)c(Cl)c3N2)cc1OC (stereo not given),-10,75*,4,0,-5,-4,i
O=C(NCc1ccc(F)cc1)c1ccccc1OCc1ccccc1,17,81*,3,32,24,10,+
COc1cc(S(=O)(=O)N(Cc2cccnc2)Cc2ccco2)ccc1-n1cnnn1,6,79*!,10,37,18,8,i
Cc1nc([N+](=O)[O-])c(Br)n1CC(=O)c1ccc(Cl)cc1,-2,23,6,-16,5,22,.
CC(C)n1c2ccccc2c2nnc(SCC(=O)Nc3ccccc3C(=O)O)nc21,22,73*,12,-17,-13,-6,i
Cc1ccc(S(=O)(=O)N2CCCCC2C(=O)N2CCN(c3ccccc3F)CC2)cc1 (stereo not given),31,-5,3,-4,12,-7,.
CCCCNCC(=O)Nc1sc(C)c(C)c1C(=O)OCC,-4,53,3,1,5,4,i
CCOC(=O)c1c(NC(=O)CSc2nnc(N)s2)sc(C)c1-c1ccc(C)cc1,-2,65*,7,-2,-16,1,+
COc1ccccc1Nc1ccc(C(=O)NCc2cccs2)cn1,41,-73,12,-17,-9,10,.
O=C(c1ccco1)N(Cc1cccc([N+](=O)[O-])c1)c1ccc(Br)cc1,37,66*,2,3,-18,-5,+
COc1ccnc(Cn2nc(C)c3cccn3c2=O)c1OC,.,-8,6,.,.,.,.
C/C(CCc1oc2ccc(Cl)cc2c1-c1ccc(C)o1)=N\O,7,65*,6,2,26,7,+
c1ccc(C2Nc3ccccc3Oc3ccccc32)cc1 (stereo not given),-9,81*,27,-3,0,6,i
CCCC/C(=N\NC(=O)c1ccc(Br)o1)c1ccccc1,-3,55,18,-11,-11,18,i
CCc1nnc(NC(=O)CSc2nnnn2-c2ccc(C)c(C)c2)s1,.,11,10,.,.,.,.
CCOc1ccc(-c2nnc(NC(=O)CCC(=O)O)s2)cc1,.,-18,11,.,.,.,.
O=C(CN1CCOCC1)Nc1cccc(C(=O)O)c1,.,8,4,.,.,.,.
O=C(OCc1ccccc1Cl)c1ccccc1C(=O)c1ccccc1,16,82*,4,12,-15,4,+
CC(=O)OC[C@@]1(O)C[C@@]23CCC4c5ccoc5CC[C@]4(C)C2CC[C@@H]1C3 (stereo not given in full),.,69*,9,.,.,.,i
O=C(Nc1ccc2c(c1)C(=O)c1ccccc1-2)c1ccccc1,.,.,.,.,-1,3,.
NC(=O)CSc1nnc(-c2ccccc2)n1N,.,1,12,.,.,.,.
COc1ccc(S(=O)(=O)N2CCC(C(=O)NCc3ccccc3OC)CC2)cc1,.,-30,5,.,.,.,.
c1ccc(Oc2nc3ccccc3n3cccc23)cc1,22,65*,5,13,11,-6,i
COC(=O)CSC1=C(C#N)C(c2ccc(C)cc2)C2=C(CCCC2=O)N1 (stereo not given),18,7,15,-9,9,1,.
O=C(c1cc2sccc2n1Cc1ccc(F)cc1)N1CCCc2ccccc21,-15,73*,12,0,14,0,+
SMILES,PHOSPHO1 inh,EP2 modulator,PGE2 EP2 inh,Tb hexokinase,PfG6PD inh,HKDC1 inh,EP2 confirm
C[C@@H](Cn1nnc2ccccc21)NC(=O)c1ccncc1,.,-13,4,.,.,.,.
Cc1cccc(C)c1NC(=O)CSc1nc(COc2ccccc2)nc2ccccc12,-14,69*,37,-2,3,-9,i
CCn1c(=S)sc2c(=O)n(-c3ccccc3)c(=S)[nH]c21,-1,9,1,-38,28,1,.
CSc1ccccc1NC(=O)CN(C)Cc1cccc(Cl)c1,20,66*,6,-1,10,8,+
CCC(C)NC(=O)C1CCCN(S(=O)(=O)c2ccc(S(=O)(=O)N(C)C)cc2)C1 (stereo not given),.,-44,14,.,.,.,.
O=[N+]([O-])c1ccc(COc2ccc(CN3CCOCC3)cc2)cc1,.,.,.,.,-4,1,.
COCCn1c(SCc2ccccc2)nc2sc(C)c(C)c2c1=O,.,30,10,.,.,.,.
Cc1ccccc1CN(CCCn1ccnc1)Cc1cc2c(cc1Cl)OCO2,.,17,6,.,.,.,.
NC(=O)c1sc2nc(N3CCCCC3)c3c(c2c1N)CCCC3,67*,76*,8,-10,-9,7,+
CC1(C)CC(=O)C2=C(C1)OC(N)=C(C#N)C2c1cn(Cc2ccccc2F)c2ccccc12 (stereo not given),.,44,6,.,.,.,.
CCC1(C)Cc2ccccc2-c2nc3n(c(=O)c21)CCS3 (stereo not given),4,79*,12,-3,14,2,+
Cc1cc(C)c2c(N)c(C(=O)Nc3ccccc3C(F)(F)F)sc2n1,.,16,14,.,.,.,.
Cc1sc2ncnc(Sc3ccccc3C(=O)O)c2c1C,0,72*,16,-8,-2,5,i
CC(Sc1nc2ccccc2n1C)C(=O)NC(c1ccccc1)c1ccccc1 (stereo not given),8,72*,4,0,18,2,+
C=CCC(NCc1ccccc1)c1ccc(Cl)cc1 (stereo not given),-8,72*,1,4,-4,-1,i
S=C(Nc1ccc(Br)cc1)N1CCn2cccc2C1c1cccnc1 (stereo not given),-4,-97,7,5,2,0,.
CCCCOc1ccc(-c2c(C(=O)Nc3ccccc3)c(C)[nH]c(=S)c2C#N)cc1,-8,73*,19,2,-4,-8,i
CC(C)Oc1ccc(/C=C(/NC(=O)c2ccccc2)C(=O)NCCC(=O)O)cc1,3,71*,3,-12,-8,-6,i
CNC(=S)N(CCO)Cc1cc2c(C)cc(C)cc2[nH]c1=O,.,-39,10,.,.,.,.
Cc1ccc2nc(-c3ccccn3)c(Nc3ccccc3C)n2c1,-12,67*,10,8,26,4,i
O=C(COc1ccc(Br)cc1)Nc1ccc(-c2nnc(-c3ccco3)o2)cc1,0,75*,0,-27,-4,-1,i
O=C(CCc1cc(Cl)no1)NC1(c2ccccc2)CCCC1,.,4,4,.,.,.,.
Cc1cc(Nc2ccc(F)cc2)n2nc(C)nc2n1,1,18,4,1,7,-5,.
CCn1c(=NC(=O)c2ccc(S(=O)(=O)N(C)C)cc2)sc2cccc(OC)c21,20,76*,12,-8,-7,8,i
COc1ccccc1OCC(=O)Nc1ccc(-c2nnc(-c3ccco3)o2)cc1,1,5,5,-21,8,-5,.
CN(C)S(=O)(=O)n1cc(/C=C(\NC(=O)c2ccccc2Cl)C(=O)NCCCN2CCOCC2)c2ccccc21,43,.,.,.,19,-2,.

# Source: PubChem BioAssay (several laboratories)
